Laboratory results from ChEMBL document CHEMBL1128185, “New orally active serine protease inhibitors: structural requirements for their good oral activity” (J Med Chem, 1995).

How the values were obtained:
[1] = The half-life period in vitro in rat small Intestine Homogenate; format: ADME
Outline: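 Small intestine from rats fasted 20 h, saline-washed, homogenized in 8 vol 1/10 M sodium phosphate pH 7.4, spun at 600g for 15 min; supernatant (1.0 mL) given 10 µL drug (5 mg/mL in 80% aqueous acetonitrile), 37 °C, 60 min. Aliquots quenched at intervals with acetonitrile containing internal standard and analyzed by HPLC. Half-life (min), mean of two experiments.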

[2] = The half-life period in vitro in plasma; format: ADME, cell-free
Outline: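 Rat plasma (1.0 mL) spiked with 5 µL of drug dissolved at 2 mg/mL in 80% aqueous acetonitrile, incubated at 37 °C for 60 min. Parent drug and products followed by ion-paired HPLC with internal standard; metabolites identified by retention times of synthesized authentic samples. Stability expressed as half-life (min), mean of two separate experiments.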

Structure (SMILES) | half-life [1] [min] | half-life [2] [min]
C/C(=C\c1ccc(C(=O)Oc2ccc(C(=N)N)cc2)cc1)C(=O)N(CC(=O)O)C1CCCCC1 | 49 | > 60
C=CCN(CCC(=O)O)C(=O)/C(C)=C/c1ccc(C(=O)Oc2ccc(C(=N)N)cc2)cc1 | > 60 | 47
CCOC(=O)CN(C(=O)/C(C)=C/c1ccc(C(=O)Oc2ccc(C(=N)N)cc2)cc1)C1CCCCC1 | > 60 | < 5
C/C(=C\c1ccc(C(=O)Oc2ccc(C(=N)N)cc2)cc1)C(=O)N(CC(=O)O)C1CCCC1 | 42 | 23
CCOC(=O)CN(C(=O)/C(C)=C/c1ccc(C(=O)Oc2ccc(C(=N)N)cc2)cc1)C1CCCC1 | > 60 | < 5
CCOC(=O)C(C(=O)OCC)N(CCCC(=O)O)C(=O)/C(C)=C/c1ccc(C(=O)Oc2ccc(C(=N)N)cc2)cc1 | – | 29
C/C(=C\c1ccc(C(=O)Oc2ccc(C(=N)N)cc2)cc1)C(=O)N(CC(=O)O)Cc1ccccc1 | 50 | > 60
CCOC(=O)CCCN(C(=O)/C(C)=C/c1ccc(C(=O)Oc2ccc(C(=N)N)cc2)cc1)C(C(=O)OCC)C(=O)OCC | – | < 1
C/C(=C\c1ccc(C(=O)Oc2ccc(C(=N)N)cc2)cc1)C(=O)N(CCO)Cc1ccccc1 | 41 | < 5
C=CCN(CCCC(=O)O)C(=O)/C(C)=C/c1ccc(C(=O)Oc2ccc(C(=N)N)cc2)cc1 | 55 | > 60
CCOC(=O)CN(Cc1ccccc1)C(=O)/C(C)=C/c1ccc(C(=O)Oc2ccc(C(=N)N)cc2)cc1 | 44 | < 1
CCN(CC(=O)O)C(=O)/C(C)=C/c1ccc(C(=O)Oc2ccc(C(=N)N)cc2)cc1 | > 60 | 60
CCOC(=O)CCCN(C(=O)/C(C)=C/c1ccc(C(=O)Oc2ccc(C(=N)N)cc2)cc1)C(C(=O)O)C(=O)OCC (stereo not given) | – | 14
C=CCN(CCC(=O)OCC)C(=O)/C(C)=C/c1ccc(C(=O)Oc2ccc(C(=N)N)cc2)cc1 | – | < 1
C=CCN(CCCC(=O)OCC)C(=O)/C(C)=C/c1ccc(C(=O)Oc2ccc(C(=N)N)cc2)cc1 | – | < 1
